Data on 37 sequences can be found in the array DNA melting data of Ke et al. (doi:10.1101/2024.01.08.574731).

Series [1] can be described thus: folding enthalpy; higher = less favourable; fluorescence melt of hairpins on a sequencing array, two-state fit. As to conditions: sodium 0.088 M. The procedure, abridged: (§1)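 With Cy3 and quencher oligos annealed, library hairpins on a sequenced MiSeq flow cell were imaged for Cy3 fluorescence in 50 mM Na-HEPES pH 8.0, 25 mM NaCl, in 2.5 °C steps up to 60 °C. Melting temperature and folding enthalpy were derived from bootstrapped two-state fits of signals normalised to pre-quench Cy3 and to control constructs. Four replicates were combined by inverse variance, with fitted temperatures raised by 9.35 °C to match UV melts.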

A short description of series [2]: melting temperature; fluorescence melt of hairpins on a sequencing array, two-state fit, raised by 9.35 °C to match UV melts. As to conditions: sodium 0.088 M. The procedure, abridged: as §1

As for GACGTGGGAAACCACACC (..((((....))))..), the folding enthalpy in series [1] is -11.9 kcal/mol. The Tm in series [2] was determined as 25.5 °C.

For the sequence GACGTGGGAAACCACATC ((.((((....)))).)), the folding enthalpy in series [1] is -17.4 kcal/mol. Also, the Tm in series [2] was 34.5 °C.

Turning to GACGTGGGAAACCATGTC (((.(((....))).))), the folding enthalpy in series [1] is -42.7 kcal/mol. In addition, the Tm in series [2] is 51.4 °C.

Regarding GACGTGGGAAACCGCGTC ((((.((....)).)))), the folding enthalpy in series [1] was -43.8 kcal/mol. In addition, the Tm in series [2] amounted to 61.5 °C.

With GACGTTGAAAAACGTC ((((((....)))))), the folding enthalpy in series [1] was -33.9 kcal/mol. For the same sequence, the Tm in series [2] was determined as 60.1 °C.

For GACGTTGGAAACAACACC (..((((....))))..), in series [1], the folding enthalpy is -9.55 kcal/mol. In series [2], the Tm was determined as 25.2 °C.

As to GACGTTGGAAACGATGTC (((.(.(....).).))), the folding enthalpy in series [1] was -16.9 kcal/mol. Besides, the Tm in series [2] was determined as 33.4 °C.

As for GACTAACGAAAGTTCGTC (((.(((....))).))), the folding enthalpy in series [1] is -30.5 kcal/mol. In addition, the Tm in series [2] stood at 42.5 °C.

For GACTAACGAAAGTTTGTC (((.(((....))).))), the folding enthalpy in series [1] is -30.9 kcal/mol. Moreover, the Tm in series [2] was 47 °C.

Regarding GACTAAGAAATTAGTC ((((((....)))))), the folding enthalpy in series [1] was -24.9 kcal/mol. Moreover, the Tm in series [2] came out at 40.5 °C.

With GACTAAGCGAAAGCTGTC (((..(((....)))))), the folding enthalpy in series [1] was -15 kcal/mol. Moreover, the Tm in series [2] was found to be 45 °C.

Regarding GACTACCGAAAGGTCGTC (((.(((....))).))), the folding enthalpy in series [1] is -39.4 kcal/mol. The Tm in series [2] was 48.6 °C.

As for GACTACCGAAAGGTGGTC (((.(((....))).))), in series [1], the folding enthalpy was -38.6 kcal/mol. For the same sequence, in series [2], the Tm was 58.4 °C.

With GACTACGAAAGTAACGTC ((((((....)))..))), the folding enthalpy in series [1] is -16 kcal/mol. In series [2], the Tm came out at 31.8 °C.

GACTACGAAAGTACAGTC ((((((....)))..))): in series [1], the folding enthalpy was -18.3 kcal/mol. The Tm in series [2] was determined as 34 °C.

On to GACTACGAAAGTACGGTC ((((((....)))..))), for which the folding enthalpy in series [1] was -20.4 kcal/mol. Besides, the Tm in series [2] stood at 32 °C.

With GACTACGAAAGTATCGTC ((((((....)))..))), the folding enthalpy in series [1] is -20.4 kcal/mol. Moreover, in series [2], the Tm came to 31.1 °C.

Consider GACTAGGGAAACCCAGTC ((((.((....)).)))), for which the folding enthalpy in series [1] was -30.1 kcal/mol. In addition, in series [2], the Tm was determined as 40.2 °C.

GACTAGGGAAACCTGGTC (((.(((....))).))): in series [1], the folding enthalpy is -35.7 kcal/mol. Besides, the Tm in series [2] turned out to be 46.7 °C.

As for GACTAGGGAAACTTAGTC (((((.(....).))))), in series [1], the folding enthalpy is -30.1 kcal/mol. Also, the Tm in series [2] was determined as 37.9 °C.

As to GACTATGAAAATAGTC ((((((....)))))), in series [1], the folding enthalpy is -32.8 kcal/mol. Moreover, the Tm in series [2] was determined as 49.5 °C.

Regarding GACTATGCGAAAGCAGTC (((..(((....)))))), the folding enthalpy in series [1] was -15.3 kcal/mol. Moreover, the Tm in series [2] amounted to 44 °C.

As to GACTATGGAAACATGGTC (((.(((....))).))), the folding enthalpy in series [1] is -35.5 kcal/mol. Moreover, the Tm in series [2] was determined as 45.4 °C.

For GACTCAACGAAAGTTGTC (((..(((....)))))), the folding enthalpy in series [1] was -10.2 kcal/mol. Further, the Tm in series [2] came to 29.9 °C.

In the case of GACTCACGAAAGTGTGTC (((.(((....))).))), the folding enthalpy in series [1] was -38.5 kcal/mol. The Tm in series [2] stood at 53.7 °C.

On to GACTCAGGAAACTGGGTC (((.(((....))).))), for which, in series [1], the folding enthalpy is -37.8 kcal/mol. In addition, the Tm in series [2] was 49.2 °C.

For GACTCCACGAAAGTGGTC (((..(((....)))))), in series [1], the folding enthalpy is -8.79 kcal/mol. Also, the Tm in series [2] was 29.5 °C.

With GACTCCGAAAGGAACGTC ((((((....)))..))), in series [1], the folding enthalpy is -15.2 kcal/mol. The Tm in series [2] stood at 36 °C.

Take GACTCCGAAAGGAATGTC ((((((....)))..))): the folding enthalpy in series [1] was -17.7 kcal/mol. For the same sequence, the Tm in series [2] was determined as 38.6 °C.

Consider GACTCCGAAAGGACGGTC ((((((....)))..))), for which the folding enthalpy in series [1] is -17.9 kcal/mol. Also, the Tm in series [2] came out at 35.3 °C.

On to GACTCCGAAAGGAGGGTC ((((((....)))..))), for which the folding enthalpy in series [1] is -17 kcal/mol. In addition, the Tm in series [2] is 50.8 °C.

In the case of GACTCCGGAAACGGAATC ((.((((....)))).)), the folding enthalpy in series [1] was -19.1 kcal/mol. The Tm in series [2] came out at 36.4 °C.

In the case of GACTCCGGAAACGGAGCC (.(((((....))))).), the folding enthalpy in series [1] is -13.6 kcal/mol. Besides, the Tm in series [2] is 50.5 °C.

Turning to GACTCGGGAAACCGAATC ((.((((....)))).)), the folding enthalpy in series [1] was -18.2 kcal/mol. Besides, in series [2], the Tm turned out to be 35.4 °C.

For GACTCGGGAAACTGGGTC (((.(.(....).).))), in series [1], the folding enthalpy is -29.9 kcal/mol. Moreover, the Tm in series [2] stood at 38 °C.

GACTCTGAAAAGAGTC ((((((....)))))): the folding enthalpy in series [1] was -32 kcal/mol. For the same sequence, the Tm in series [2] stood at 58 °C.

In the case of GACTCTGGAAACAGAATC ((.((((....)))).)), in series [1], the folding enthalpy is -22.3 kcal/mol. Moreover, the Tm in series [2] came to 28.5 °C.
